LANA DNA inh = inhibitors of KSHV C-LANA binding to DNA, primary screen, biochemical, fluorescence polarization, FAM-LBS DNA, MBP-C-LANA, single point; inhibition, % at 9 µM; 0.078% of 340,000 active;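 active = highest replicate inhibition at or above 60% at 9 µM, even if other replicates fall short; inactive = all replicates below 60% inhibition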;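 note: 0% = neutral control wells and 100% = 4 µM acridine orange control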
CAL PDZ FP-1 = CAL PDZ peptide-binding inhibitors, primary screen, biochemical, fluorescence polarization, Cer-tagged CAL PDZ, HTS | AID 504414, 2011 | Golgi-associated PDZ and coiled-coil motif-containing protein (Homo sapiens), Q9HD26 | 0.02% of 330,000 active | inhibition, % at 20 µM | purified CAL PDZ, TMR-peptide fluorescence polarization, 1 h;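 active = highest replicate inhibition of at least 40%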;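 note: plate controls were DMSO neutral control wells for no effect and unlabeled competitor peptide control wells for full effect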
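Material: tagged CAL PDZ domain; buffer or medium: 25 mM sodium phosphate pH 7.4, 150 mM NaCl, TCEP, IgG, Thesit; compound dosing: single point, 20 µM; schedule: 1 h incubation at room temperature before polarization reading; measured by: FP readout, S and P plane fluorescence; read-out basis: percent inhibition from loss of millipolarization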
CaV13 ICDI inh = Primary screen for inhibitors of IQ motif and Ca2+-dependent inactivation inhibitor domain binding in CACNA1D, Förster resonance energy transfer in living cells, …. HEK cells, CFP/YFP FRET ICDI-IQ, plate reader, 10 min; percent FRET-ratio fall versus neutral wells. inhibition, % at 12.3 µM. 0.098% of 340,000 active. AID 743397;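 active = mean replicate inhibition of at least 30% and at least 1% of replicates passing that level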;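 note: 0% = median of the neutral control wells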
LANA-H2A inh = blockers of LANA interaction with H2A/H2B – biochemical, FP readout, HTS, primary screen. Protein LANA1 (Human herpesvirus 8 type P (isolate GK18)), Q9QR71. cell-free LANA-H2A/H2B peptide, fluorescence polarization. inhibition, % (concentration not given with the values). 0.6% of 320,000 active. AID 2629, 2010; in the data active = inhibition mostly above about 10%, no sharp cut-off; inactive = mostly below about 6.7%
Target sequence (Q9QR71 whole entry, looked up): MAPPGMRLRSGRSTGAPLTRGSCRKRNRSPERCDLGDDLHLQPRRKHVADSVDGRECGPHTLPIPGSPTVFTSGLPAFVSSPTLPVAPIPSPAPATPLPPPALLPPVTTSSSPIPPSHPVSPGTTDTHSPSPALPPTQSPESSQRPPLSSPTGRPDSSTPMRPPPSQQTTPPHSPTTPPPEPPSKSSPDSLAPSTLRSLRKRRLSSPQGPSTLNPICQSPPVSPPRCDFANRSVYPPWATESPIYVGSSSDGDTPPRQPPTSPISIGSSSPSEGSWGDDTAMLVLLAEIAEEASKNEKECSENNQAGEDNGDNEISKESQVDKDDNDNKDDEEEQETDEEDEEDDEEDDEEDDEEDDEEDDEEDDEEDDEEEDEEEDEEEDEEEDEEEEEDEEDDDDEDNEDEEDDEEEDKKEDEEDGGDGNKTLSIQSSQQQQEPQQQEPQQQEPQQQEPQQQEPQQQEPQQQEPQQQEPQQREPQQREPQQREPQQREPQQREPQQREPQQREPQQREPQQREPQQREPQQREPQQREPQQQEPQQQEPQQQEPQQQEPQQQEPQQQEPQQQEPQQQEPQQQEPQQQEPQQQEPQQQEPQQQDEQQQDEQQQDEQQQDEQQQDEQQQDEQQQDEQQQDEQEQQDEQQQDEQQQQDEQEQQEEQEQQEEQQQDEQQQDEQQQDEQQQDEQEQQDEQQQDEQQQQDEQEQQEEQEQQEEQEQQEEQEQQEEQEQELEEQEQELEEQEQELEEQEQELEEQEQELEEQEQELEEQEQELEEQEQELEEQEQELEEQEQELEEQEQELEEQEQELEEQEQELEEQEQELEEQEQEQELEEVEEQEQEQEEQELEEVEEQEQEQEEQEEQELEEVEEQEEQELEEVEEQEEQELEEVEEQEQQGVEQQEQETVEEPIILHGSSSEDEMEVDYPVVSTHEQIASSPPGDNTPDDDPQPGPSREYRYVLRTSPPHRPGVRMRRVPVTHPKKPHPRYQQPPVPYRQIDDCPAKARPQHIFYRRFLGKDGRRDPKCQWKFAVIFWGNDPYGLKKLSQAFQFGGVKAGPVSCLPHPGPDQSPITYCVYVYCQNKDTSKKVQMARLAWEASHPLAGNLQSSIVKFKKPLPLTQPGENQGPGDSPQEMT
Keap1 Nrf2 FP = Keap1-Nrf2 protein-protein interaction inhibitors, primary screen, biochemical, fluorescence polarization, single point. Kelch-like ECH-associated protein 1 (Homo sapiens), Q14145. Keap1 Kelch-Nrf2 peptide fluorescence polarization, 1536-well. inhibition, % at 9.4 µM. 0.15% of 340,000 active. AID 504523, 2011; in the data active = inhibition above about 12%;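 note: human Keap1 Kelch domain with fluorescein labeled Nrf2 9mer peptide probe; 0% = neutral control wells and 100% = peptide positive control; higher means more block of Keap1 binding to Nrf2 peptide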
CAL PDZ FP-2 = untagged CAL PDZ binding inhibitors, primary screen, biochemical, fluorescence polarization, HTS. purified CAL PDZ, TMR-peptide fluorescence polarization, 1 h. inhibition, % at 24.9 µM. 0.92% of 300,000 active. AID 602252, 2012;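 active = mean inhibition of at least 30% with at least half of replicates also reaching 30%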;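 note: 0% = DMSO neutral control and 100% = excess unlabeled competitor peptide PRC23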
Numbers without * were called inactive; / = no result given; + = active, no number. Compounds with a hit are over-represented: about 1.5% of the library has one in this group of screens.

SMILES	LANA DNA inh	CAL PDZ FP-1	CaV13 ICDI inh	LANA-H2A inh	Keap1 Nrf2 FP	CAL PDZ FP-2
COc1ccc2[nH]c(O)c(N=NC(=O)c3ccc(NS(=O)(=O)c4cccs4)cc3)c2c1	1	-1	-16	2	-4	46*
O=C(CN1CCN(Cc2ccccc2)CC1)N=Nc1c(O)[nH]c2ccccc12	0	-3	-5	-2	2	2
Cc1ccc(Sc2ncccc2N)cc1	/	/	-5	37*	/	/
COCCn1c(=N)c(C(=O)NCCc2ccccc2)cc2c(=O)n3cccc(C)c3nc21	-1	-1	/	0	-2	-1
c1ccc(-c2ccc(-c3ccccn3)s2)nc1	0	-1	-17	-1	-3	41*
COc1ccc(-c2cc(C(=O)O)sc2C)cc1	-1	-2	-1	4	0	44*
Cn1c(=O)c2[nH]c(NN=Cc3ccccc3)nc2n(C)c1=O	-1	1	-10	/	1	94*
Cc1noc(C)c1COc1cccc(C(=O)OCCOc2ccc(F)cc2)c1	1	/	/	3	-2	-4
F[B-](F)(F)c1cncnc1	/	/	-6	/	/	/
O=C(Nc1ccc(S(=O)(=O)Nc2cnc3ccccc3n2)cc1)c1ccc(Cl)cc1Cl	/	/	-6	2	/	/
COc1ccc(CNS(=O)(=O)c2cc(Cl)ccc2N2CC[C@@H](O)C2)cc1	/	/	-5	/	/	/
O=C(c1cccc(F)c1F)N1CCCC1	0	0	1	-2	-1	/
Cc1ccc2sc(N3CCN(CCNC(=O)c4ccco4)CC3)nc2c1C	1	-2	-6	-2	-1	13
CC(=O)c1ccc(NC(=O)N2C3CCC2CC(O)(c2cccnc2)C3)cc1 (centres undefined)	0	-3	3	124*	2	-1
Cc1ccnc(NC(=O)c2cccs2)c1	0	0	/	3	-2	-3
O=C(COc1ccc(Cl)cc1)c1ccc(O)cc1O	-1	-3	-4	-3	-2	55*
C=CCOCCN(CC)CC	0	-1	-8	2	-2	-4
Cc1ccc(S(=O)(=O)CCC(=O)OCC(=O)NC(C)c2ccc(F)cc2)cc1 (centres undefined)	3	0	-6	4	0	-3
Cc1ccc(-n2c(C)nnc2SCC(=O)NC2CCCC2)cc1	1	-2	-3	-9	-3	0
Cc1ccccc1NC(=O)COC(=O)C1=COCCO1	-3	2	-3	-2	2	-3
O=C(O)c1ccc(NS(=O)(=O)c2ccc3c(c2)C2C=CCC2C(c2ccccc2F)N3)cc1 (centres undefined)	108*	0	-88	/	-4	1
O=C(Cc1ccccc1)OCC(=O)c1cccc([N+](=O)[O-])c1	-1	0	-17	-2	5	47*
CCOCc1cc(=O)[nH]c(SC)n1	3	-1	-20	/	-6	70*
O=C(NCC1CCCO1)c1cccc(S(=O)(=O)Nc2ccc(F)cc2)c1 (centres undefined)	-3	0	-2	63*	-4	/
O=C(O)CCCCN1C(=O)C=CC1=O	/	/	-10	/	/	/
SMILES	LANA DNA inh	CAL PDZ FP-1	CaV13 ICDI inh	LANA-H2A inh	Keap1 Nrf2 FP	CAL PDZ FP-2
O=C1OC2(CCCCC2)OC(=O)C1=CNc1nc2ccccc2s1	0	30	-5	-2	-1	52*
CC(=O)Nc1ccc(NC(=O)CSc2nnc(-c3ccco3)o2)cc1	0	1	-2	20*	-2	4
CCNC(=O)c1sc2cc(C)ccc2c1Cl	1	-1	2	36*	-3	14
N#Cc1cc(F)cc(OCCCN2CCC(C(O)(c3ccccc3)c3ccccc3)CC2)c1	/	/	-9	/	/	/
c1ccc(N/N=C(\Cc2nc3ccccc3[nH]2)c2ccccc2)cc1	-2	-4	-3	/	1	-2
CCOC(=O)c1ccc(S(=O)(=O)NCC(C)(C)N2CCOCC2)cc1	0	1	-5	-2	-1	56*
CCc1ccc(Oc2ncnc(N)c2[N+](=O)[O-])cc1	-1	-2	3	0	1	67*
CCOc1cccc(CN2CCCC(CNC(=O)c3cccc(OC)c3OC)C2)c1 (centres undefined)	-4	/	-11	-1	1	-5
O=C(CSc1nc2ncccc2[nH]1)NCc1ccco1	1	-1	-3	5	-1	59*
CCN=C1NC(CCc2ccccc2)C(C(=O)OC)=C(C)N1Cc1ccccc1C(F)(F)F (centres undefined)	/	/	-4	/	/	/
Cc1ccc(C(=O)NCC(c2ccc(F)cc2)N2CCOCC2)cc1 (centres undefined)	1	-2	1	4	0	-2
Cc1cc(C)c2c3c(sc2n1)C(=O)N(c1ccccc1C)CC(=O)N3	0	-1	-4	6	-5	74*
CC(C)NC(=O)N[C@H]1CC[C@H](CC(=O)NCc2ccc(Oc3ccccc3)cc2)O[C@@H]1CO	/	/	-7	/	/	/
O=C(CN1CSCC1=O)N1CCN(S(=O)(=O)c2ccc(Cl)cc2)CC1	1	1	-2	0	-3	-4
CC(C(=O)Nc1ccc(S(=O)(=O)N2CCCC2)cc1)N1CCN(C(=O)c2ccco2)CC1 (centres undefined)	0	-1	-5	-3	-1	-6
Cc1cc(C)c(NC(=O)CSc2nc(=O)n(CCN3CCOCC3)c3c2CCCC3)c(C)c1	0	-4	-6	3	0	-10

Screening results as filed in PubChem.
